The values that follow come from ChEMBL document CHEMBL1137852, “Novel fluoro- and hydroxyl-containing jasmonate derivatives as highly efficient elicitors in suspension cultures of Taxus chinensis” (2004).

What all share (format): functional
A short description of test [1]: Eliciting activity on Tc (taxuyunnanine C) production in cell cultures of Taxus chinensis. In a few lines: (§1)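 T. chinensis suspension cells grown in 50 mL medium in 250-mL flasks. Elicitor added on day 7 post-inoculation in ethanol (1 µL per mL medium); controls received an equal volume of ethanol. Tc quantified by reverse-phase HPLC; maximum volumetric production (mg/L) within 21 days reported. Triplicate cultures, mean ± S.D.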

Test [2] can be described thus: Eliciting activity on Tc (taxuyunnanine C) content in cell cultures of Taxus chinensis. In a few lines:
(§2)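 T. chinensis suspension cells grown in 50 mL medium in 250-mL flasks. Elicitor added on day 7 after inoculation in ethanol (1 µL per mL medium); controls received an equal volume of ethanol. Tc measured by reverse-phase HPLC and expressed as mg per g dry cells; maximum content within 21 days reported. Triplicate cultures, mean ± S.D.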

The nature of test [3]: Effect on Tc (taxuyunnanine C) content in cell cultures of Taxus chinensis at a concentration of 0 uM. In a few lines: as §2
The nature of test [4]: Effect on Tc (taxuyunnanine C) content in cell cultures of Taxus chinensis. The procedure, abridged:
as §2

Test [5] is described as follows: Effect on Tc (taxuyunnanine C) production in cell cultures of Taxus chinensis at a concentration of 0 uM. The procedure, abridged: as §1
The nature of test [6]: Effect on Tc (taxuyunnanine C) content in cell cultures of Taxus chinensis at a concentration of 10 uM. In a few lines:
as §2

The nature of test [7]: Effect on Tc (taxuyunnanine C) production in cell cultures of Taxus chinensis at a concentration of 1 uM. In a few lines: as §1
The nature of test [8]: Effect on Tc (taxuyunnanine C) content in cell cultures of Taxus chinensis at a concentration of 100 uM. In a few lines: as §2
The nature of test [9]: Effect on Tc (taxuyunnanine C) content in cell cultures of Taxus chinensis at a concentration of 500 uM. The procedure, abridged: as §2
Test [10] in a line: Effect on Tc (taxuyunnanine C) production in cell cultures of Taxus chinensis at a concentration of 500 uM. In a few lines: as §1
Test [11] is described as follows: Effect on Tc (taxuyunnanine C) production in cell cultures of Taxus chinensis at a concentration of 10 uM. In a few lines:
as §1

Test [12] is described as follows: Effect on Tc (taxuyunnanine C) content in cell cultures of Taxus chinensis at a concentration of 1 uM. The procedure, abridged:
as §2

Test [13] can be described thus: Effect on Tc (taxuyunnanine C) production in cell cultures of Taxus chinensis. In a few lines: as §1
A short description of test [14]: Effect on Tc (taxuyunnanine C) production in cell cultures of Taxus chinensis at a concentration of 100 uM. The procedure, abridged:
as §1

On to `CC/C=C/CC1C(=O)CCC1CC(=O)OCCO` (centres undefined), for which the figures for the Activity in test [1] and in [2] were 464 mg/L and 38.1 mg/g DW, respectively.
On the same counts, the results for `CC/C=C/CC1C(=O)CCC1CC(=O)OC` (centres undefined) are 386 mg/L and 29.2 mg/g DW.
`CC/C=C/CC1C(=O)CCC1CC(=O)OCCOCCO` (centres undefined): the Activity in test [1] was found to be 417 mg/L; in [2] it was 31.4 mg/g DW.
The matching figures for `CC/C=C/CC1C(=O)CCC1CC(=O)OCC(F)(F)C(F)(F)F` (centres undefined): 480.5 mg/L and 38.22 mg/g DW.
The matching figures for `CC/C=C/CC1C(=O)CCC1CC(=O)OCCC` (centres undefined): 357 mg/L and 27.9 mg/g DW.
As to `CC/C=C/CC1C(=O)CCC1CC(=O)OCC(F)(F)F` (centres undefined), the Activity came out at 440.3 mg/L in test [1] and 34.94 mg/g DW in test [2].
`CC/C=C/CC1C(=O)CCC1CC(=O)OCC(O)CO` (centres undefined): the Activity in test [3] was 9.4 mg/g DW; in [4] it was 47.2 mg/g DW; in [5] it was 128 mg/L; in test [6], 27 mg/g DW; in test [7] it was 160 mg/L; in [8] it was 43.2 mg/g DW. Besides, the Activity in test [9] stood at 49.8 mg/g DW; in test [10], 522 mg/L; in [11], 358 mg/L; in test [12], 11.6 mg/g DW; in [13] it was 550 mg/L; in test [14], 544 mg/L.
